# Screening results (PubChem BioAssay)
# S100A4 inh HTS – S100A4-myosin IIA interaction inhibition. 0.14% of 360,000 active. P26447. S100A4/TAMRA-MyoIIA peptide fluorescence polarization. inhibition, % at 10.7 µM. AID 652163;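 active = mean inhibition of at least 70% across replicates, with every replicate also reaching that level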
# Target sequence (P26447 whole entry, looked up): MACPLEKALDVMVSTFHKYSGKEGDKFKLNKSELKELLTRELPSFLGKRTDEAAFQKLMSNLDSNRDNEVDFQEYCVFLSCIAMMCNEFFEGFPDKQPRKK
#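 Assay system: human S100A4 monomer with TAMRA-labelled myosin IIA peptide / Buffer or medium: Calcium-containing HEPES buffer, pH 7.2 / Reagent: TAMRA-labelled myosin IIA heavy-chain peptide probe, 5 nM / Compound: one dose per compound / Timing: polarization read 5 min after assay mix addition, stable 5–60 min / Benchmarks: neutral control DMSO, positive control TFP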
# CFTR F508del cor – correctors of CFTR F508del function in bronchial epithelial cells; activity (quench increase), % at 7.58 µM; CFBE cells, YFP halide quenching; stimulated with forskolin plus potentiator P3; % fluorescence drop versus neutral controls; 0.36% of 350,000 active;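 active = mean added fluorescence quench of at least 8% versus neutral control, with both replicates also reaching 8%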;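 also: cells transiently co-express mutant CFTR-F508del with the halide-sensitive YFP; corrector assay measuring rescue of mutant channel to the surface after 24 h compound exposure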
# FGF22 binding – binders of recombinant human FGF22 by thermal shift | Q9HCT0 | SYPRO orange fluorescence; percent of sucrose octasulfate shift, DMSO zero | activity (Tm shift, normalised), % at 9.99 µM | 1.5% of 340,000 active | AID 651658;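 active = mean Tm shift, scaled 0 neutral to 100 positive control, at about 1.3% or above, every replicate too, limit read from the data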
# Target sequence (Q9HCT0 whole entry, looked up): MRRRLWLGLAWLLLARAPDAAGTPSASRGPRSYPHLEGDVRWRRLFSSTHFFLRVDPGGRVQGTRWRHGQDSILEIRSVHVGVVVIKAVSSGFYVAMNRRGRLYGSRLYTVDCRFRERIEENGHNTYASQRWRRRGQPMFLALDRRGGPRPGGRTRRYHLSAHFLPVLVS
# Env fusion inh – inhibitors of HIV Env-mediated cell fusion | HeLa-JRFL Env/CEM21 cell fusion, luciferase | inhibition, % at 12.3 µM | 1.1% of 360,000 active | AID 651610;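 active = mean replicate inhibition score of at least 50 and every replicate individually at or above 50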;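 also: 0% = plate neutral controls and 100% = maraviroc near 300 nM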
# E-sel inducer – induces E-selectin expression in human endothelial cells; P16581; HUVEC E-selectin immunofluorescence imaging; normalized: neutral wells 0, TNF-alpha wells 100; activation, % at 7.58 µM; 0.37% of 260,000 active; AID 686992;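 active = mean E-selectin-positive cell signal at least 10% of the positive control, reached in at least 60% of replicates, without over 20% cell loss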
#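 Test system: HUVEC; input: 3,000 HUVEC/well; measured by: immunofluorescence imaging; read-out: % PE-positive cells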
# * = called active by the depositor; ? = inconclusive; nt = no result given; [ ] = dose if it differs, or a comment. Only some compounds are listed: those with a hit (about 2.7% of all), similar ones and a draw of the others.
SMILES,S100A4 inh HTS,CFTR F508del cor,FGF22 binding,Env fusion inh,E-sel inducer
N#CCCn1nc(-c2ccc(Br)cc2)cc1Nc1ccccc1NC(=O)C(F)(F)F,-4.5,0.1,2.5*,2.2,0.8
O=C(CSc1nc2ccccc2n1S(=O)(=O)c1cccc([N+](=O)[O-])c1)NCCc1ccccc1,-1.6,nt,0.1,73.1*,1.2
NCC[C@@H]1CC[C@H](NC(=O)Nc2ccc(F)cc2)[C@@H](CO)O1,-2.3,-1.9,0.1,7.2[16.7 µM],-0.3
COc1ccc(S(=O)(=O)N[C@H]2CC[C@H](CCn3cc(-c4ccccc4F)nn3)O[C@H]2CO)cc1,-1.0,1.9,0.9,0.4[16.7 µM],-0.3
C[C@H](CO)N1C[C@H](C)[C@H](CN(C)S(=O)(=O)c2ccccc2F)Oc2ncc(C#Cc3cccnc3)cc2C1=O,7.5,0.2,0.1,nt,0.3
COc1ccc(S(=O)(=O)N[C@H]2C=C[C@@H](CC(=O)NCCc3ccccc3)O[C@@H]2CO)cc1,7.4,-0.9,0.0,-11.1[16.7 µM],0.1
CCCC#Cc1ccc2c(c1)O[C@H](CN(C)S(=O)(=O)c1cccc(OC)c1)[C@@H](C)CN([C@@H](C)CO)S2(=O)=O,nt,1.1,nt,-12.4[16.7 µM],0.2
C[C@@H]1CN([C@H](C)CO)C(=O)c2cc(NS(=O)(=O)c3cn(C)cn3)ccc2O[C@@H](C)CCCCO[C@H]1CN(C)C(=O)Nc1ccc(C(F)(F)F)cc1,-6.0,0.6,-1.2,-11.2[16.7 µM],2.4
C[C@@H]1CN([C@H](C)CO)C(=O)c2cc(NC(=O)Nc3ccc4c(c3)OCO4)ccc2O[C@@H](C)CCCCO[C@H]1CN(C)Cc1ccc(Cl)c(Cl)c1,10.0,2.1,0.3,62.6*[16.7 µM],1.5
COC(=O)C1CC23C=CCN4CCC5(c6ccccc6NC15C2C)C43 (configuration not stated),-5.1,10.4*,-0.1,-243.1,1.8
COc1ccc(/C=C/C2=CCN(Cc3ccc(OC)cc3)CC2)cc1,-0.1,nt,43.2*,12.5,nt
COc1ccc(C(C)=O)cc1CS(=O)(=O)CC(=O)NCCc1c[nH]c2ccccc12,-4.2,12.2*,-0.2,-11.4,0.3
CCN(CC(=O)Nc1cc(Cl)ccc1C)C(=O)c1ccc(=O)n(Cc2ccccc2)n1,11.8,0.7,0.0,109.7*,-0.7
C=CCN=C1CCCc2c1[nH]c1ccc(C)cc21,-0.2,0.4,0.3,62.2*,-0.1
CS(=O)(=O)Nc1ccc2c(c1)[C@@H]1C[C@@H](CC(=O)NCc3ccc(Oc4ccccc4)cc3)O[C@@H](CO)[C@@H]1O2,-3.4,7.2,0.0,-237.9[16.7 µM],-0.6
C[C@@H]1CN([C@H](C)CO)C(=O)Cc2cc(NC(=O)C3CC3)ccc2O[C@H]1CN(C)CC1CCCCC1,-17.8,-1.4,0.0,4.4[16.7 µM],-0.3
CO[C@@H]1CN(C)C(=O)c2cc(NS(=O)(=O)c3ccc(Cl)cc3)ccc2OC[C@@H](C)N(C)C[C@@H]1C,7.0,1.9,nt,-8.5[16.7 µM],-0.2
O=S(=O)(c1ccc(F)cc1)N1C[C@@H]2[C@H](c3ccccc31)[C@H](CO)N2Cc1ccccc1Cl,0.8,1.3,-0.9,nt,0.3
O=[N+]([O-])c1ccc(Nc2nc(NC3CCCCC3)nc(N3CCCC3)n2)cc1,-20.6,3.1,43.7*,18.8,nt
O=S(=O)(NCC1CCCO1)c1ccc(Oc2ccccc2)cc1 (configuration not stated),nt,nt,nt,57.1*,nt
COc1ccccc1N=C1NC(=O)/C(=C/c2ccc(N(C)C)cc2)S1,-7.3,15.3*,-0.5,-44.8,nt
CC(C)NC(=O)COC(=O)c1ccccc1C(=O)c1ccccc1,-1.8,-0.8,44.1*,3.6,nt
COc1ccc(N2C(=O)c3ccccc3NC(=O)C2C(=O)NCc2ccco2)cc1 (configuration not stated),-3.9,1.1,-0.1,-14.1,0.4
C[C@@H]1CN([C@@H](C)CO)C(=O)c2cccc(N(C)C)c2O[C@@H]1CN(C)C(=O)Nc1cccc2ccccc12,81.4*,-1.0,-0.2,?,0.7
CC(NC(=O)COC(=O)CCc1nc2ccccc2c(=O)[nH]1)c1ccccc1 (configuration not stated),0.5,5.1,0.1,5.4,49.0*
SMILES,S100A4 inh HTS,CFTR F508del cor,FGF22 binding,Env fusion inh,E-sel inducer
Cc1cccc(-c2ccc([C@H]3[C@H](CO)N4C(=O)CN(C(=O)c5cnccn5)C[C@@H]34)cc2)c1,nt,nt,nt,nt,0.1
COc1ccc(NC(=O)Nc2ccc3c(c2)C(=O)N([C@H](C)CO)C[C@@H](C)[C@H](CN(C)Cc2ccncc2)OCCCC[C@@H](C)O3)cc1,-2.9,0.1,-0.3,-9.9[16.7 µM],0.1
CCOc1cccc(C(=O)Nc2cc(C)ccc2NC(=O)c2ccco2)c1,-6.1,1.5,-0.1,nt,0.1
O=C(c1ccc(Cl)c(S(=O)(=O)N2CCCCCC2)c1)N1CCN(c2ccccn2)CC1,nt,nt,nt,63.2*,nt
O=C1CN(Cc2ccccc2)C[C@@H]2[C@H](c3ccc(Br)cc3)[C@@H](CO)N12,-0.5,3.9,-0.3,nt,0.1
CC(=O)NC[C@H]1O[C@@H](n2ccc(N)nc2=O)[C@H](O)[C@@H]1O,-3.7,0.0,-0.3,nt,-0.2
C[C@H]1CN([C@@H](C)CO)C(=O)Cc2cc(NC(=O)Cc3ccccc3)ccc2O[C@@H]1CN(C)S(=O)(=O)c1ccccc1,-1.2,0.6,0.0,9.3[16.7 µM],0.0
CC(NC1CCCC1)c1ccccc1 (configuration not stated),-6.3,-0.5,43.9*,11.3,nt
C[C@@H]1CCCCO[C@H](CN(C)C(=O)Cc2ccccc2)[C@@H](C)CN([C@@H](C)CO)C(=O)c2cc(NC(=O)Cc3ccccc3)ccc2O1,-4.8,1.4,0.0,-115.2[16.7 µM],0.3
CC(C)Oc1ccc(C(CC(=O)O)n2cnnn2)cc1 (configuration not stated),-2.9,nt,43.1*,4.6,nt
O=C(CCCSc1nc2ccccc2[nH]1)N1CCN(c2ccccc2)CC1,nt,nt,nt,30.1,nt
NC(Cc1ccccc1)c1csc(NC(=O)Nc2ccccc2Oc2ccccc2)n1 (configuration not stated),0.2,0.2,-0.3,60.2*,0.5
O=C(O)CCCCCNC(=O)/C=C/c1ccco1,0.4,-0.5,0.2,-11.7,1.9
CCc1cc2c(NCc3ccco3)ncnc2s1,nt,nt,nt,79.6*,nt
O=C(Cc1ccccc1)NC1CCN(C(=O)c2ccc([N+](=O)[O-])cc2)CC1,-5.9,2.8,-0.1,5.7,0.0
COC(=O)[C@]12C[C@H](CC(=O)NCc3cccc4ccccc34)C(=O)N(CCC3=CCCCC3)C1=C[C@H](C(C)(C)C)O[C@@H]2C,8.3,2.0,-0.1,86.9*,-0.2
COc1ccc(/C=N/OC(=O)Nc2ccccc2OC)cc1,0.2,4.9,42.9*,-393.1,0.5
CCOC(=O)[C@]12CCCC=C1N(Cc1cccc3ccccc13)C(=O)[C@H](CC(=O)NCc1cccc3ccccc13)C2,-2.3,1.2,1.0,-8.3,nt
O=C(O)c1ccc(-n2nc(C(F)(F)F)c3c2CCCC3)cc1,-2.0,-0.2,nt,-3.5,0.8
Cc1cc(C)n2cc(CSc3ncn[nH]3)nc2n1,-3.8,3.1,43.2*,-1.7,nt
CCOc1ccccc1NC(=O)CCS(=O)(=O)c1ccc(OC)cc1,-4.9,-0.4,43.9*,-6.0,nt
O=C(C[C@@H]1CC[C@@H]2[C@H](COC[C@H](O)CN2Cc2cc(F)ccc2F)O1)NCc1ccc(F)cc1,0.0,0.7,0.6,nt,0.0
CCOC(=O)Cn1c(S(=O)(=O)Cc2ccc(F)cc2)nc(-c2ccccc2)c1-c1ccccc1,nt,nt,nt,-4.2,nt
COc1cc2c(OC(C)=O)c3c(c(-c4ccc5c(c4)OCO5)c2cc1OC)C(=O)OC3,-15.8,-11.2,0.1,nt,nt
O=C(C(=O)N1CCCC1)c1c[nH]c2ccccc12,1.5,-1.9,-0.3,-12.9,-0.1
O=C(NCCc1ccccc1)C1C(=O)Nc2ccccc2C(=O)N1C1CCCCC1 (configuration not stated),-0.8,-0.7,-0.3,-2.7,207.3*
